From ChEMBL document CHEMBL3797175, “Discovery of 6-(difluoro(6-(4-fluorophenyl)-[1,2,4]triazolo[4,3-b][1,2,4]triazin-3-yl)methyl)quinoline as a highly potent and selective c-Met inhibitor” (Eur J Med Chem, 2016)

Columns and labels:
[1] = test system: Epidermal growth factor receptor (Homo sapiens), P00533 [L858R,T790M]; assay: Inhibition of EGFR T790M/L858R double mutant (unknown origin) using poly (Glu, Tyr) 4:1 as substrate at 1000 nM incubated for 60 mins by ELISA relative to control; assay type: protein assay
How it was run: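 Recombinant kinase, ELISA on a poly(Glu,Tyr)4:1 coat (20 μg/mL). 10 μmol/L ATP in HEPES pH 7.4 with MgCl2, MnCl2, Na3VO4 and DTT; 1% DMSO. Reaction 60 min at 37 °C. Phosphotyrosine detected with PY99 and HRP anti-mouse IgG, o-phenylenediamine substrate, A490. Inhibition % versus DMSO control; two separate experiments.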

[2] = molecular target: Receptor tyrosine-protein kinase erbB-2 (Homo sapiens) (UniProt P04626); assay: Inhibition of recombinant ERBB2 (unknown origin) using poly (Glu, Tyr) 4:1 as substrate at 1000 nM incubated for 60 mins by ELISA relative to control
How it was run: (§1)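 Recombinant tyrosine kinases assayed on wells precoated with poly(Glu,Tyr)4:1 (20 µg/mL). ATP 10 µmol/L in HEPES pH 7.4 buffer with MgCl2, MnCl2, Na3VO4 and DTT; compound in 1% DMSO, 1% DMSO as control. Reaction 60 min at 37 °C. Phosphotyrosine detected with PY99 and HRP anti-mouse, o-phenylenediamine, A490. Inhibition % relative to control; two experiments.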

[3] = Selectivity ratio of IC50 for human AGS cells to IC50 for human EBC1 cells; assay type: ADME, cell-based
How it was run: (§2)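 Both IC50s in each ratio come from one proliferation assay. Cells were seeded and exposed the next day to a range of concentrations for 72 h, then read by SRB or MTT. IC50s were fitted by four-parameter concentration–response, with each concentration at least in triplicate and at least 2 experiments. BaF3/TPR-Met is murine pre-B BaF3 transfected with TPR-MET and puromycin-selected.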

[4] = Selectivity ratio of IC50 for human SNU16 cells to IC50 for human EBC1 cells; assay type: ADME, cell-based; conditions: snu-16
[5] = Selectivity ratio of IC50 for human SNU1 cells to IC50 for human MKN45 cells; assay type: ADME, cell-based; conditions: mkn-45
[6] = molecular target: Ephrin type-A receptor 2 (Homo sapiens) (UniProt P29317); assay: Inhibition of recombinant EPHA2 (unknown origin) using poly (Glu, Tyr) 4:1 as substrate at 1000 nM incubated for 60 mins by ELISA relative to control; how it was run: as §1
[7] = molecular target: Tyrosine-protein kinase receptor TYRO3 (Homo sapiens, UniProt Q06418); assay: Inhibition of recombinant TYRO3 (unknown origin) using poly (Glu, Tyr) 4:1 as substrate incubated for 60 mins by ELISA
[8] = Antiproliferative activity against human PANC1 cells after 72 hrs by SRB or MTT assay; assay type: functional, cell-based; conditions: PANC-1, 72 h
How it was run: (§3)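 Cells seeded, exposed next day to a range of concentrations for 72 h. Growth read by sulforhodamine B or MTT. IC50 from four-parameter concentration-response fit. Each concentration tested at least in triplicate, with at least 2 experiments.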

[9] = Antiproliferative activity against human U87MG cells after 72 hrs by SRB or MTT assay; assay type: functional, cell-based, U-87MG ATCC; conditions: U-87 MG; how it was run: as §3
NCI-H596 = assay: Antiproliferative activity against human NCI-H596 cells after 72 hrs by SRB or MTT assay; assay type: functional, cell-based; conditions: NCI-H596, 72 h; how it was run: as §3
[10] = Antiproliferative activity against human SGC7901 cells after 72 hrs by SRB or MTT assay; assay type: functional, cell-based; conditions: SGC-7901, 72 h; how it was run: as §3
[11] = Antiproliferative activity against human SPCA4 cells after 72 hrs by SRB or MTT assay; assay type: functional, cell-based; conditions: SPC-A4, 72 h; how it was run: as §3
[12] = molecular target: Hepatocyte growth factor receptor (Canis lupus familiaris) (UniProt Q75ZY9); assay: Inhibition of c-Met in MDCK cells assessed as inhibition of HGF-induced cell scattering after 24 hrs by crystal violet staining based microscopic analysis
How it was run: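 MDCK cells, 1.5×10^3 per well, grown overnight, then given increasing compound concentrations plus HGF (100 ng/mL). Incubated 24 h at 37 °C, 5% CO2. Fixed in 4% paraformaldehyde 15 min, stained with 0.2% crystal violet and imaged by microscopy. Three independent experiments.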

[13] = Antitumor activity against human MKN45 cells xenografted in athymic nude mouse assessed as tumor growth inhibition at 12.5 mg/kg, po bid for 21 days measured twice a week during compound dosing relative to control; assay type: functional; conditions: MKN-45, po, 504 h, read-out: TGI
How it was run: (§4)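 Nude mice bearing s.c. tumours. Cells were first grown s.c. to 700–800 mm³, then 1.5 mm³ fragments were transplanted s.c. into the right flank. Mice were randomised at 100–200 mm³ (n=6 treated, n=12 vehicle) and dosed orally twice daily for 21 days. Caliper measurement twice weekly; TV = length×width²/2. TGI taken on the final day versus vehicle; Student's t test.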

[14] = Antitumor activity against human MKN45 cells xenografted in athymic nude mouse assessed as tumor growth inhibition at 6.25 mg/kg, po bid for 21 days measured twice a week during compound dosing relative to control; assay type: functional; conditions: MKN-45, po, 504 h, read-out: TGI; how it was run: as §4
[15] = Selectivity ratio of IC50 for human PANC1 cells to IC50 for mouse BAF3 cells expressing TPR-MET; assay type: ADME, cell-based
How it was run: (§5)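 Each cell line was seeded in 96-well plates, then exposed the next day to a range of compound concentrations for 72 h. Growth was read by SRB or MTT assay, and IC50 was fitted by a four-parameter concentration-response curve. Each concentration was run at least in triplicate, in at least 2 experiments. BaF3/TPR-Met are murine pre-B BaF3 cells transfected with TPR-MET cDNA and selected in puromycin.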

[16] = Selectivity ratio of IC50 for human U87MG cells to IC50 for mouse BAF3 cells expressing TPR-MET; assay type: ADME, cell-based
[17] = Selectivity ratio of IC50 for human 786-0 cells to IC50 for human EBC1 cells; assay type: ADME, cell-based; how it was run: as §2
[18] = Selectivity ratio of IC50 for human 786-0 cells to IC50 for human MKN45 cells; assay type: ADME, cell-based; conditions: mkn-45; how it was run: as §2
[19] = Selectivity ratio of IC50 for human SMMC7721 cells to IC50 for human MKN45 cells; assay type: ADME, cell-based; conditions: smmc-7721; how it was run: as §5
[20] = Selectivity ratio of IC50 for human HCT116 cells to IC50 for human MKN45 cells; assay type: ADME, cell-based; conditions: hct-116; how it was run: as §2
[21] = Selectivity ratio of IC50 for human NCI-H358 cells to IC50 for human MKN45 cells; assay type: ADME, cell-based; how it was run: as §2
[22] = Selectivity ratio of IC50 for human NCI-H292 cells to IC50 for human MKN45 cells; assay type: ADME, cell-based; how it was run: as §2
[23] = Selectivity ratio of IC50 for human NCI-H3122 cells to IC50 for human EBC1 cells; assay type: ADME, cell-based; how it was run: as §2
[24] = Selectivity ratio of IC50 for human NCI-H460 cells to IC50 for human MKN45 cells; assay type: ADME, cell-based; how it was run: as §2
[25] = Selectivity ratio of IC50 for human BGC823 cells to IC50 for mouse BAF3 cells expressing TPR-MET; assay type: ADME, cell-based; how it was run: as §2
[26] = Selectivity ratio of IC50 for human SPCA4 cells to IC50 for human EBC1 cells; assay type: ADME, cell-based; conditions: spc-a4
[27] = Selectivity ratio of IC50 for human SPCA1 cells to IC50 for human EBC1 cells; assay type: ADME, cell-based; conditions: SPCA1 cells versus EBC1 cells

Hepatocyte growth factor receptor (Canis lupus familiaris), sequence (Q75ZY9 whole entry): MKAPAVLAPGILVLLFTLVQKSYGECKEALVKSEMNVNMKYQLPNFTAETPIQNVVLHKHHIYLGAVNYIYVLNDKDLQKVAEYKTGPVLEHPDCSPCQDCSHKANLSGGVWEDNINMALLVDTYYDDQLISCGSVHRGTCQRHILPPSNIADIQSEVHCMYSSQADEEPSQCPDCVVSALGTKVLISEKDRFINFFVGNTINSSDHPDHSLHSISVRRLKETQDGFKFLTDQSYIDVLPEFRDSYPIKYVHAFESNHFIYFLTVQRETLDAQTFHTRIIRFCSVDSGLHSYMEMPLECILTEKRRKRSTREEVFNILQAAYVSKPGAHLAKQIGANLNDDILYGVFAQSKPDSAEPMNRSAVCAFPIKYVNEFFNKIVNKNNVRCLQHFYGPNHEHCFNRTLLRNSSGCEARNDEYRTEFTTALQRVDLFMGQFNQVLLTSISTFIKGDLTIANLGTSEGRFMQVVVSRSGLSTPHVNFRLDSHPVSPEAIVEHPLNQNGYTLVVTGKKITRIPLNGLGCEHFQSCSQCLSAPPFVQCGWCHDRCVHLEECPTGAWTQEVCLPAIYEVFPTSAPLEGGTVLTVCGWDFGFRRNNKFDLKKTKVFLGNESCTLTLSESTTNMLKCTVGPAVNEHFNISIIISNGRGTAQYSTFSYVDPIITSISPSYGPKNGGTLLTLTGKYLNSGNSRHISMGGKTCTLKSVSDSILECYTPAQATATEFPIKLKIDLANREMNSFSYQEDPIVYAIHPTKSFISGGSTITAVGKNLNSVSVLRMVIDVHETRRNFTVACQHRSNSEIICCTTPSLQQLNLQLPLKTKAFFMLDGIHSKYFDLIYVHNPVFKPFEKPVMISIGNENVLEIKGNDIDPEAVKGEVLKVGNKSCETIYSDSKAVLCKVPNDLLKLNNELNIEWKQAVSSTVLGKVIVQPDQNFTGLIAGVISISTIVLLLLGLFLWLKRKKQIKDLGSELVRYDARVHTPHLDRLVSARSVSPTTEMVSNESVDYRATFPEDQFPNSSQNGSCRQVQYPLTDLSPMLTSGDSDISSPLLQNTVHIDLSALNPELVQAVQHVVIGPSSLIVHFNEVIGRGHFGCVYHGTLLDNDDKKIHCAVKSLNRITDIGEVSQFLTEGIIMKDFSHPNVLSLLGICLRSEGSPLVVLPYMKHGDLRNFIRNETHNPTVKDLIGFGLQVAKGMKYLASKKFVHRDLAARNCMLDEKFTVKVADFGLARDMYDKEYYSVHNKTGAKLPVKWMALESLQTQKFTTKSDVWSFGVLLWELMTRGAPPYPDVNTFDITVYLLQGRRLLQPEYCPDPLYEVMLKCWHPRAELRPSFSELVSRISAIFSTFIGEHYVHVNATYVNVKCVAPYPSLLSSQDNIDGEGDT
Epidermal growth factor receptor (Homo sapiens), P00533 [L858R,T790M], sequence (P00533 whole entry T790M/L858R, looked up): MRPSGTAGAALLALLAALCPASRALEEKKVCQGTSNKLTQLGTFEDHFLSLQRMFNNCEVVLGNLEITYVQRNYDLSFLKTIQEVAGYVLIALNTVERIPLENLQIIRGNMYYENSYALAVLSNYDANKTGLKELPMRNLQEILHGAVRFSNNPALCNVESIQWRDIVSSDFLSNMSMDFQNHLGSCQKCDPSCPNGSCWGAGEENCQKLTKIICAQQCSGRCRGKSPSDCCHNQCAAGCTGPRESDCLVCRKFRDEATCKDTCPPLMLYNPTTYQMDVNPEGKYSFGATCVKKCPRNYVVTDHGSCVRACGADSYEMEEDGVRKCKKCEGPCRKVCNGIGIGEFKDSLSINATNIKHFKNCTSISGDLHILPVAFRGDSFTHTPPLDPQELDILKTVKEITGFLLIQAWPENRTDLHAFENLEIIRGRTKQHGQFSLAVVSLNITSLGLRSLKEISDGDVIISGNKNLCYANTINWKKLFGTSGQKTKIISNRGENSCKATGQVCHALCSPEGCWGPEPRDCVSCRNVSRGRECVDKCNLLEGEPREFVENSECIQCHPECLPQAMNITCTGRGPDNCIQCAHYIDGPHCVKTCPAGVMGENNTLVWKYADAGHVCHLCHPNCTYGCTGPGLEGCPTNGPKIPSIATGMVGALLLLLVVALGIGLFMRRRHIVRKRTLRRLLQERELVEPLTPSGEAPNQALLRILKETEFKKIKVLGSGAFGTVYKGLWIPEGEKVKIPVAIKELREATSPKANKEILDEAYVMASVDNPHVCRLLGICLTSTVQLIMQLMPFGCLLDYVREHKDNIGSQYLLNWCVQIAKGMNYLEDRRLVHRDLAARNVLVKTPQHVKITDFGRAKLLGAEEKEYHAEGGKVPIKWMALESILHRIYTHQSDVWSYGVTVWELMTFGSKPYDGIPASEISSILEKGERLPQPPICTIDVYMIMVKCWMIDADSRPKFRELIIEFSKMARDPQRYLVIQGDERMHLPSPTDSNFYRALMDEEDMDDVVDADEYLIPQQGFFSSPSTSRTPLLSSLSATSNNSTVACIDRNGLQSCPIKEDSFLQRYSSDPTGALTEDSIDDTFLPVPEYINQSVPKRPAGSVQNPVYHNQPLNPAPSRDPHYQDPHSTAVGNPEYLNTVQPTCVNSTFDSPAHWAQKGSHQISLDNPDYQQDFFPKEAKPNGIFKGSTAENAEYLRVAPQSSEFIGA
Receptor tyrosine-protein kinase erbB-2 (Homo sapiens), sequence (P04626 whole entry): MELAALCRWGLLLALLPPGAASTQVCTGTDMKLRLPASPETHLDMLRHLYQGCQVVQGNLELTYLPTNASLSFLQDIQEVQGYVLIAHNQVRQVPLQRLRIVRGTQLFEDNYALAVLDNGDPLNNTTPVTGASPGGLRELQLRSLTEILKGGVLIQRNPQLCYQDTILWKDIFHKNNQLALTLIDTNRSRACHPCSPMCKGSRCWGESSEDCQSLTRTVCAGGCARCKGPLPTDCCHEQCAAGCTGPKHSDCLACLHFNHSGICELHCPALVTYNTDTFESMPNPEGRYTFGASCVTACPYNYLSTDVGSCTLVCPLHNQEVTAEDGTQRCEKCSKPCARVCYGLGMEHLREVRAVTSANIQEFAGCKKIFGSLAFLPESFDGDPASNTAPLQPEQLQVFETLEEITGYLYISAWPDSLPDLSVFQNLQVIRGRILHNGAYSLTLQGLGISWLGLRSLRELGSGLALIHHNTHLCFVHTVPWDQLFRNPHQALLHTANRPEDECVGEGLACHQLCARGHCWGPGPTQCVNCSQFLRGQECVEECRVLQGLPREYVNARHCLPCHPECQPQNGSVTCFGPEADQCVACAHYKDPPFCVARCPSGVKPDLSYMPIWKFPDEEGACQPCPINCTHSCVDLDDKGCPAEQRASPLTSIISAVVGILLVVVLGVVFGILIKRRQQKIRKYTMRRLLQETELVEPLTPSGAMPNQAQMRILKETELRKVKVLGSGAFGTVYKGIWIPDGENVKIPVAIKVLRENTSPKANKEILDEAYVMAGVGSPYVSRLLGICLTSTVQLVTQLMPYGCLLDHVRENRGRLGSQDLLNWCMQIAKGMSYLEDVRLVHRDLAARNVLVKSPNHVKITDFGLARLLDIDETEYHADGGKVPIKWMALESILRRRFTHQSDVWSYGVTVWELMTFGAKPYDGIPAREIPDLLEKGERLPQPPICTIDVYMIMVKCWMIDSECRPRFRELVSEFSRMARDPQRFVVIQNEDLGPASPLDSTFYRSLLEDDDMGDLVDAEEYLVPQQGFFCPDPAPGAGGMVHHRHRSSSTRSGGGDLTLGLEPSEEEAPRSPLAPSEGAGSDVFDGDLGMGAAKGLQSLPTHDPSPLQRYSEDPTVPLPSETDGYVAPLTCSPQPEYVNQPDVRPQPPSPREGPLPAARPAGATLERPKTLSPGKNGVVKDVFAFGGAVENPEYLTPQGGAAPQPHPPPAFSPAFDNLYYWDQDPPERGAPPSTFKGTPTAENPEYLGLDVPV
Ephrin type-A receptor 2 (Homo sapiens), sequence (P29317 whole entry): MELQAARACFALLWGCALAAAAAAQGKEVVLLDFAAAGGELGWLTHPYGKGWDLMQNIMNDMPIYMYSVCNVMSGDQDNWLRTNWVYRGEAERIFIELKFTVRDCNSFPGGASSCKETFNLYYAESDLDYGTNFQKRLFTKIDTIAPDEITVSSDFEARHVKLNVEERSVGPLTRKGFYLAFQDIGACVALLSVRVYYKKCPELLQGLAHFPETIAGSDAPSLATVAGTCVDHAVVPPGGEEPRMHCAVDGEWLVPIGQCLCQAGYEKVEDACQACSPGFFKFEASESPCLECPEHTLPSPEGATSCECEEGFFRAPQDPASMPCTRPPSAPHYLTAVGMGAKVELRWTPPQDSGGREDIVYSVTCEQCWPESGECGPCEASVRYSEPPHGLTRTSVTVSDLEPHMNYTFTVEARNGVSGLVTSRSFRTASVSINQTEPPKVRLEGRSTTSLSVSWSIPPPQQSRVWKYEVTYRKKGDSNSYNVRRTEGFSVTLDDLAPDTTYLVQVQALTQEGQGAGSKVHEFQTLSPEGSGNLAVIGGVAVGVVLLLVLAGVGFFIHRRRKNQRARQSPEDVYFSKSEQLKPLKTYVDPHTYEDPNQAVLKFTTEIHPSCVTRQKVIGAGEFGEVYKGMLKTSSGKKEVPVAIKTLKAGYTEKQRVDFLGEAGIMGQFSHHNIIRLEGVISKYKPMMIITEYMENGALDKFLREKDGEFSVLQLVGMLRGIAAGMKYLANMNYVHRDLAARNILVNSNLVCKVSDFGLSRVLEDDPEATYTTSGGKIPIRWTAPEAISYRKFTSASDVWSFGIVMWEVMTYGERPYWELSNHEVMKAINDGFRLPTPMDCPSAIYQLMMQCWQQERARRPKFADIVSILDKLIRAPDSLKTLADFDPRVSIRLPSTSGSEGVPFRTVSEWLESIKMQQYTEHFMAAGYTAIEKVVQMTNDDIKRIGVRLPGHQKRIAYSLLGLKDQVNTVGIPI

Structure (SMILES): Fc1ccc(-c2cnc3nnc(C(F)(F)c4ccc5ncccc5c4)n3n2)cc1
- inhibition [1]: 28.9%
- inhibition [2]: 31.5%
- Ratio IC50 [3]: 10000
- Ratio IC50 [4]: 10000
- Ratio IC50 [5]: 10000
- inhibition [6]: 6.1%
- IC50 [7]: > 1 µM
- IC50 [8]: > 10 µM
- IC50 [9]: > 10 µM
- IC50 (NCI-H596): > 10 µM
- IC50 [10]: > 10 µM
- IC50 [11]: > 10 µM
- inhibition [12]: Dose-dependent effect
- inhibition in vivo at 12.5 mg/kg [13]: 80.1%
- inhibition in vivo at 6.25 mg/kg [14]: 46.8%
- Ratio IC50 [15]: 10000
- Ratio IC50 [16]: 10000
- Ratio IC50 [17]: 10000
- Ratio IC50 [18]: 10000
- Ratio IC50 [19]: 10000
- Ratio IC50 [20]: 10000
- Ratio IC50 [21]: 10000
- Ratio IC50 [22]: 10000
- Ratio IC50 [23]: 10000
- Ratio IC50 [24]: 10000
- Ratio IC50 [25]: > 10000
- Ratio IC50 [26]: > 10000
- selectivity ratio [27]: > 10000
